# Results from different studies.
# Lines come from different studies, so protocols differ.
# Cell line: SW-620
SMILES,assay,conditions,quantity,result
COc1ccc(C(=O)/C=C/c2ccccc2Br)cc1S(N)(=O)=O,"cell growth or viability, SRB",10 µM,inhibition,146%
Cn1cc(-c2ccc(-c3cncc(Cl)c3N3CCC4(CCNC4=O)CC3)cc2)cn1,colony formation,"14 days, 3D culture",GI50,140 nM
COc1ccc(C(=O)/C=C/c2cccc(Br)c2)cc1S(N)(=O)=O,"cell growth or viability, SRB",10 µM,inhibition,120%
O=C(/C=C/c1ccc2ncn(Cc3ccc(Cl)cc3)c(=O)c2c1)NO,"cell growth or viability, SRB",48 h,IC50,2570 nM
COc1ccc(C(=O)/C=C/c2ccc3ccccc3c2)cc1S(N)(=O)=O,"cell growth or viability, SRB",48 h,GI50,1800 nM
CC(=O)Nc1cccc(-n2c(=O)n(C3CC3)c(=O)c3c(Nc4ccc(I)cc4F)n(C)c(=O)c(C)c32)c1,"cell growth or viability, resazurin","50 nM, 72 h",viability,25.7%
CCn1cnc2cc(/C=C/C(=O)NO)ccc2c1=O,"cell growth or viability, SRB",48 h,IC50,2970 nM
COc1cc(Nc2nccc(-c3cnn4nc(OC)ccc34)n2)cc(C(F)(F)F)c1,"cell growth or viability, ATP luminescence",,IC50,160 nM
O=C(/C=C/c1ccc2c(=O)n(Cc3ccc(F)cc3)cnc2c1)NO,"cell growth or viability, SRB",48 h,IC50,1030 nM
Cc1cc(C)n(C(=S)[S][Au][PH](CCCCCC[PH]([Au][S]C(=S)n2nc(C)cc2C)(c2ccccc2)c2ccccc2)(c2ccccc2)c2ccccc2)n1,cell growth or viability,,GI50,1260 nM
CC(C)n1c(/C=C/C(O)CC(O)CC(=O)O)c(-c2ccc(F)cc2)c2ccccc21 (stereo not drawn),"cell growth or viability, SRB",72 h,IC50,0.49 µg/mL
O=C(/C=C/c1ccc2c(=O)n(CCCl)cnc2c1)NO,"cell growth or viability, SRB",48 h,IC50,5640 nM
COc1ccc(C(=O)/C=C/c2cccc(Cl)c2Cl)cc1S(N)(=O)=O,"cell growth or viability, SRB",10 µM,inhibition,147%
O=C(/C=C/c1ccc2c(=O)n(CCO)cnc2c1)NO,"cell growth or viability, SRB",48 h,IC50,3680 nM
CC[C@H](C)C(=O)O[C@H]1C[C@@H](C)C=C2C=C[C@H](C)[C@H](CC[C@@H]3C[C@@H](O)CC(=O)O3)[C@H]21,"cell growth or viability, SRB",72 h,IC50,0.03 µg/mL
